From ChEMBL document CHEMBL4689842, “EUbOPEN Chemogenomics Library wave 1” (2021)

How the values were obtained:
Format in all cases: toxicity, cell-based
[1] = test system: U2OS; assay: Multiplex assay against U2OS; conditions: human
Outline: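 Live cells were stained at seeding with Hoechst33342, BioTracker Green Microtubule Cytoskeleton Dye, MitoTracker Red and Annexin V Alexa Fluor 680, then imaged on a CQ1 microscope at 37°C and 5% CO2 after compound addition. CellPathfinder machine-learning gating split cells into Hoechst high-intensity objects or normal cells. Normal cells were split into healthy, pyknosed or fragmented nuclei, and pyknosed cells into mitotic or apoptotic. Tubulin, mitochondrial-mass and membrane-permeability phenotypes are per cents of healthy-nucleus cells.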

[2] = test system: Fibroblast; assay: Incucyte cell viability with human fibroblast; conditions: 10 µM, compound concentration 10 uM; further: filed as whole numbers so only -1 and 0 and 1 occur
[3] = test system: U2OS; assay: Incucyte cell viability with U2OS; conditions: human, 10 µM, compound concentration 10 uM; further: filed as whole numbers so only -1 and 0 and 1 occur
[4] = test system: HEK-293T; assay: Incucyte cell viability with HEK293T; conditions: human, 10 µM, compound concentration 10 uM; further: filed as whole numbers so only -1 and 0 and 1 occur
[5] = 12 h, 1 µM, compound concentration 1 uM, replicate 1
[6] = 12 h, 1 µM, compound concentration 1 uM, replicate 2
[7] = 12 h, 10 µM, compound concentration 10 uM, replicate 1
[8] = 12 h, 10 µM, compound concentration 10 uM, replicate 2
[9] = 24 h, 1 µM, compound concentration 1 uM, replicate 1
[10] = 24 h, 1 µM, compound concentration 1 uM, replicate 2
[11] = 24 h, 10 µM, compound concentration 10 uM, replicate 1
[12] = 24 h, 10 µM, compound concentration 10 uM, replicate 2
[13] = 0 h, replicate number 2, timepoint 0 hours
[14] = 24 h, replicate number 1, timepoint 24 hours
[15] = 18 h, replicate number 1, timepoint 18 hours

In the case of NC(=O)c1ccc2nc(-c3ccc(C4(N)CCC4)cc3)c(-c3ccccc3)n2n1 [BAY-1125976], the “Population Apoptotic (%)” value [1, 5] is reported as 52%, the “Population Healthy Nuclei (%)” value [1, 5] is reported as 79% and the “Population Hoechst High Intensity Objects (%)” value [1, 5] is reported as 6%. For the same molecule, the “Population Mitochondria Different-Phenotype (%)” value [1, 5] was 19%, the “Population Mitotic Cells (%)” value [1, 5] was 47% and the “Population Normal (%)” value [1, 5] was 93%. For the same molecule, the “Population Tubulin-Different-Phenotype (%)” value [1, 5] was 46%, the “Total Cell Count” value [1, 5] was 239 and the “Population Apoptotic (%)” value [1, 6] was 42%. The “Population Healthy Nuclei (%)” value [1, 6] was 80%, the “Population Hoechst High Intensity Objects (%)” value [1, 6] was 12% and the “Population Mitotic Cells (%)” value [1, 6] was 57%. The “Population Normal (%)” value [1, 6] was 87%, the “Population Tubulin-Different-Phenotype (%)” value [1, 6] was 35% and the “Total Cell Count” value [1, 6] was 109. For the same molecule, the “Population Apoptotic (%)” value [1, 7] was 66%, the “Population Healthy Nuclei (%)” value [1, 7] was 92% and the “Population Mitochondria Different-Phenotype (%)” value [1, 7] was 24%. For the same molecule, the “Population Mitotic Cells (%)” value [1, 7] was 33%, the “Population Tubulin-Different-Phenotype (%)” value [1, 7] was 27% and the “Total Cell Count” value [1, 7] was 210. For the same molecule, the “Population Apoptotic (%)” value [1, 8] was 20%, the “Population Healthy Nuclei (%)” value [1, 8] was 88% and the “Population Hoechst High Intensity Objects (%)” value [1, 8] was 4%. The “Population Mitochondria Different-Phenotype (%)” value [1, 8] was 23%, the “Population Mitotic Cells (%)” value [1, 8] was 80% and the “Population Normal (%)” value [1, 8] was 95%. The “Population Tubulin-Different-Phenotype (%)” value [1, 8] was 18%, the “Total Cell Count” value [1, 8] was 165 and the “Population Apoptotic (%)” value [1, 9] was 42%. For the same molecule, the “Population Healthy Nuclei (%)” value [1, 9] was 76%, the “Population Hoechst High Intensity Objects (%)” value [1, 9] was 5% and the “Population Mitochondria Different-Phenotype (%)” value [1, 9] was 18%. For the same molecule, the “Population Mitotic Cells (%)” value [1, 9] was 57%, the “Population Normal (%)” value [1, 9] was 94% and the “Population Tubulin-Different-Phenotype (%)” value [1, 9] was 23%. The “Total Cell Count” value [1, 9] was 273, the “Population Apoptotic (%)” value [1, 10] was 44% and the “Population Healthy Nuclei (%)” value [1, 10] was 77%. For the same molecule, the “Population Hoechst High Intensity Objects (%)” value [1, 10] was 8%, the “Population Mitochondria Different-Phenotype (%)” value [1, 10] was 20% and the “Population Mitotic Cells (%)” value [1, 10] was 55%. The “Population Normal (%)” value [1, 10] was 91%, the “Population Tubulin-Different-Phenotype (%)” value [1, 10] was 13% and the “Total Cell Count” value [1, 10] was 124. The “Population Apoptotic (%)” value [1, 11] was 33%, the “Population Hoechst High Intensity Objects (%)” value [1, 11] was 1% and the “Population Mitochondria Different-Phenotype (%)” value [1, 11] was 31%. For the same molecule, the “Population Mitotic Cells (%)” value [1, 11] was 66%, the “Population Normal (%)” value [1, 11] was 98% and the “Population Tubulin-Different-Phenotype (%)” value [1, 11] was 30%. For the same molecule, the “Total Cell Count” value [1, 11] was 258, the “Population Apoptotic (%)” value [1, 12] was 7% and the “Population Healthy Nuclei (%)” value [1, 12] was 87%. The “Population Hoechst High Intensity Objects (%)” value [1, 12] was 5%, the “Population Mitochondria Different-Phenotype (%)” value [1, 12] was 28% and the “Population Mitotic Cells (%)” value [1, 12] was 92%. The “Population Normal (%)” value [1, 12] was 94%, the “Population Tubulin-Different-Phenotype (%)” value [1, 12] was 25% and the “Total Cell Count” value [1, 12] was 213. The “Growth Rate” value ([2]; 0 h, replicate number 1, timepoint 0 hours) was 1, the “Growth Rate” value [2, 13] was 0 and the “Growth Rate” value [2, 14] was 1. For the same molecule, the “Growth Rate” value [3, 13] was 0, the “Growth Rate” value [3, 15] was 1 and the “Growth Rate” value [3, 14] was 1. For the same molecule, the “Growth Rate” value ([4]; 6 h, replicate number 1, timepoint 6 hours) was 0, the “Growth Rate” value ([4]; 12 h, replicate number 1, timepoint 12 hours) was 0 and the “Growth Rate” value [4, 15] was 0. For the same molecule, the “Growth Rate” value [4, 14] was 0.
